mIAP act: mouse IAP activation. muIAP, CDP-Star luminescence, 30 min; stronger effect = higher value; 1 = vehicle-only enzyme signal, 0 = enzyme-free wells. activation factor at 10 µM. 330,000 tested, 0.24% active;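 active = activation factor of at least 2 at 20 µM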
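System: Mouse IAP enzyme | Also added: CDP-Star substrate | Dosing: Compounds dispensed in DMSO | Schedule: 30 min enzyme-substrate-compound incubation at room temperature | Technique: Chemiluminescence readout | Control set: DMSO-only wells and no-enzyme negative control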
bIAP inh: intestinal alkaline phosphatase (bovine) inhibition; purified bovine IAP, CDP-star luminescence, 30 min; inhibition, % at 20 µM; 190,000 tested, under 10 active; AID 1019;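 active = over 50% inhibition of intestinal alkaline phosphatase at 20 µM in the single-dose screen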
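System: purified bovine intestinal alkaline phosphatase (IAP) enzyme; Input: IAP diluted 1/65,000,000 in the well; Measured by: CDP-star luminescence signal; Compound dosing: 20 µM single dose; Incubation: 30 min reaction at room temperature.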
mIAP block: blocks mouse intestinal alkaline phosphatase. purified mouse IAP, CDP-Star luminescence, 30 min. inhibition, % at 10 µM. 330,000 tested, 0.2% active;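 active = inhibition of at least 40% at 10 µM in the primary screen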
bIAP act: intestinal alkaline phosphatase (bovine) activation | purified bovine IAP, CDP-star luminescence, 30 min; stronger effect = higher value; fold of DMSO-control signal, blank-subtracted | activation factor at 20 µM | 200,000 tested, 0.17% active | AID 1016;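 active = activation factor of 2 or more at 20 µM, a signal rise over negative controls twice the positive control's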
hIAP act: human IAP activation. P09923. purified human IAP, CDP-Star luminescence, 30 min; stronger effect = higher value; 1 = vehicle-only enzyme, 0 = enzyme-free background. activation factor at 10 µM. 330,000 tested, 0.16% active;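 active = activation factor of the enzyme at least 2-fold when tested at 20 µM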
Target sequence (P09923 whole entry, looked up): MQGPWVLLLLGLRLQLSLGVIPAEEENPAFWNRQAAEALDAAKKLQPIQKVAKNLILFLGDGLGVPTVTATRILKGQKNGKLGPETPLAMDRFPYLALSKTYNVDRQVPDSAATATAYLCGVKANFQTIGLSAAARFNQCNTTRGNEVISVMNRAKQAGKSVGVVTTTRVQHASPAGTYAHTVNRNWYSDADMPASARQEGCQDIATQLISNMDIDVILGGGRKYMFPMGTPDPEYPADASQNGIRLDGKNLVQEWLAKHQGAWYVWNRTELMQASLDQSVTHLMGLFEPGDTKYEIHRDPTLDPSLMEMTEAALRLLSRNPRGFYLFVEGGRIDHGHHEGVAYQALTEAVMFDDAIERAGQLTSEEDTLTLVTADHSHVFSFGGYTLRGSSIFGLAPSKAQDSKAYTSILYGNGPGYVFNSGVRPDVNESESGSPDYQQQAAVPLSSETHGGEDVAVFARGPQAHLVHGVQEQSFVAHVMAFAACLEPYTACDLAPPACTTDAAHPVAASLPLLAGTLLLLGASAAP
hIAP inh: blocks human intestinal alkaline phosphatase; P09923; purified IAP, CDP-Star luminescence, 30 min; inhibition, % at 10 µM; 330,000 tested, 0.12% active; AID 2544;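 active = inhibition reaching a set limit with compound at 10 µM in the primary screen, cut at about 35% in these data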
Each line names hits and unclear results; the compound was inactive in the other large screens. Rows were chosen to be rich in hits. Some 0.77% of all compounds tested hit in one or more screens of this group.

S=c1[nH]nc(-c2ccccc2)n1/N=C/C=C/c1ccco1	mIAP block 53
CN(C(=O)c1cccc(NC(=O)Cc2cccc([N+](=O)[O-])c2)c1)C1CCCC1	none (no result: bIAP inh, bIAP act)
COc1cccc(NC(=O)CN(C)C(=O)c2ccc(-n3cncn3)c([N+](=O)[O-])c2)c1	none (no result: bIAP inh, bIAP act)
O=C(Cc1cccc2ccccc12)N/N=C/c1ccc(F)cc1	none
COC(=O)c1ccc(NC(=O)Nc2ccc(F)c(Cl)c2)cc1	mIAP act 2.29
COc1ccc(-c2cc(=O)c3c(O)cc(O)cc3o2)cc1	none (no result: bIAP inh, bIAP act)
COc1ccc(N=C2NC(=O)/C(=C/c3ccco3)S2)cc1	none (no result: bIAP inh, bIAP act)
C[C@H](CO)N1C[C@H](C)[C@@H](CN(C)S(=O)(=O)c2ccc(F)cc2)Oc2ccc(NC(=O)Nc3ccc4c(c3)OCO4)cc2C1=O	mIAP act 2.5 (no result: bIAP inh, bIAP act)
O=C(OCc1ccccc1)N1CCCC1/C=C/CN1CCOCC1 (stereo unspecified)	none
C=C(C)c1cccc(C(C)(C)NC(=O)NCCCn2ccnc2)c1	bIAP act 2.3
CC1=NN(c2ccccc2)C(=O)/C1=C/N(C)C	none (no result: bIAP inh, bIAP act)
Cc1ccc(N=C2NC(=O)/C(=C\c3ccco3)S2)cc1	mIAP block 45.4
O=C(CN1CCN(S(=O)(=O)c2ccc(Cl)cc2)CC1)c1ccc(O)c(O)c1	none (no result: bIAP inh, bIAP act)
COc1cccc(CC(NC(C)=O)C(=O)NC2CCN(C(=O)NCc3ccccc3)CC2)c1 (stereo unspecified)	none (no result: bIAP inh, bIAP act)
CCOC(=O)c1ccc(Oc2cc(C)nc(Cl)n2)cc1	none (no result: bIAP inh, bIAP act)
COc1ccc(S(=O)(=O)N(C)C[C@H]2Oc3ccc(NC(=O)Cc4ccccc4)cc3C(=O)N([C@H](C)CO)C[C@@H]2C)cc1	none (no result: bIAP inh, bIAP act)
COc1ccc(CCNC(=S)NCc2ccc(Cl)c(Cl)c2)cc1OC	mIAP act 2
Nc1c(-c2ccccc2)sc2ccc3ccccc3[n+]12	none (no result: bIAP inh, bIAP act)
O=C(/C=C/c1ccc([N+](=O)[O-])cc1)NCc1cccs1	bIAP act 4.9
Cc1ccccc1Cn1nc(C)c(NC(=O)C2c3ccccc3Oc3ccccc32)c1C	mIAP act 4.5
CCO[C@@H]1OC(C(=O)N2CCN(Cc3ccc4c(c3)OCO4)CC2)=C[C@H](c2csc3ccccc23)[C@H]1CCCO	none
O=C(CSc1ccccn1)Nc1cccc2ccccc12	mIAP block 68
Cc1ccc(CNc2ncc(-c3ccc4c(c3)OCO4)n2C)cc1	none
COC(=O)c1cc2cc(Cl)ccc2nc1SC	none (no result: bIAP inh, bIAP act)
CC(=O)c1ccc(-c2ccc(/C=C(/Sc3n[nH]c(C)n3)C(=O)O)o2)cc1	none (no result: bIAP inh, bIAP act)
CCCCSCCCNC(=O)Nc1ccc(CC)cc1	mIAP act 2.5
Cc1ccc(OCC(=O)Nc2cccc(O)c2)cc1C	none
CCOc1ccc(C(=O)N/N=C/c2ccccc2[N+](=O)[O-])cc1	bIAP act 2
COc1ccc(CCNC(=O)c2cc(-c3ccccc3O)n[nH]2)cc1OC	bIAP act 2
NS(=O)(=O)c1ccc(NC(=O)Nc2ccc3c(c2)OCO3)cc1	none (no result: bIAP inh, bIAP act)
CCOC(=O)c1ccccc1NC(=O)COC(=O)C1CC(=O)N(CCc2ccccc2)C1 (stereo unspecified)	none (no result: bIAP inh, bIAP act)
CCOc1ccc(NS(=O)(=O)c2ccc(C(=O)NCCCN3CCCC3=O)cc2)cc1	none (no result: bIAP inh, bIAP act)
C[C@H](CO)N1C[C@H](C)[C@@H](CN(C)S(=O)(=O)c2ccccc2)Oc2ccc(NC(=O)Nc3ccc4c(c3)OCO4)cc2C1=O	mIAP act 2.59 (no result: bIAP inh, bIAP act)
CCC(NC(=S)NCc1ccc(F)cc1)c1ccc(C(C)C)cc1 (stereo unspecified)	mIAP act 4.1 (no result: bIAP inh, bIAP act)
COc1cccc(-c2cnc(NCc3cc(Cl)ccc3O)n2C)c1	bIAP act 2.2
COc1ccc(CSCC(=O)Nc2ccccc2)cc1[N+](=O)[O-]	none (no result: bIAP inh, bIAP act)
COc1ccc(C2(c3ccc(OC)cc3)NC(=O)N(CC(=O)NCC(C)c3ccccc3)C2=O)cc1 (stereo unspecified)	none (no result: bIAP inh, bIAP act)
NC(=O)NC[C@@H]1CC[C@@H](Cc2ccc(-c3ccccc3)cc2)O1	none (no result: bIAP inh, bIAP act, hIAP act, hIAP inh)
CC(C)(C)NC(=O)C(c1ccc(F)cc1)N(CCc1ccccc1)C(=O)c1ccn[nH]1 (stereo unspecified)	bIAP act 2
O=C(CCCSc1ccc(Cl)cc1)Nc1cc(S(=O)(=O)N2CCOCC2)ccc1O	none (no result: bIAP inh, bIAP act)
COCCCN(C(=O)C1CCC1)c1c(N)n(Cc2ccccc2)c(=O)[nH]c1=O	none (no result: bIAP inh, bIAP act)
COc1ccc(-c2nn(C)c3sc(C(=O)NCc4ccco4)cc23)cc1OC	bIAP act 3.5
C[C@@H]1CN([C@H](C)CO)C(=O)Cc2cc(NC(=O)Nc3ccccc3)ccc2O[C@@H]1CN(C)Cc1ccc2c(c1)OCO2	mIAP act 2.1 (no result: bIAP inh, bIAP act)
O=C(CN1CCN(C(=O)c2ccco2)CC1)Nc1ccccc1	none (no result: bIAP inh, bIAP act)
Cc1nn(Cc2ccc(Cl)cc2Cl)c(C)c1NC(=O)NC12CC3CC(CC(C3)C1)C2	mIAP act 2.1
O=C1c2ccccc2C(=O)c2c(O)c(O)cc(O)c21	none (no result: bIAP inh, bIAP act)
Cc1ccc(S(=O)(=O)N2CCCC(C(=O)NCCc3ccc(S(N)(=O)=O)cc3)C2)cc1 (stereo unspecified)	none (no result: bIAP inh, bIAP act)
COc1ccc(C2CC(c3ccccc3)=NN2c2ccc(C(N)=O)cc2)cc1 (stereo unspecified)	mIAP act 2.8 (no result: bIAP inh, bIAP act)
Brc1cccc(C2Nc3cccc4cccc(c34)N2)c1	none (no result: bIAP inh, bIAP act)
COC(=O)C(Cc1c[nH]c2ccccc12)NC(=O)c1ccc2nc[nH]c2c1 (stereo unspecified)	none (no result: bIAP inh, bIAP act)
CCC(C)(C)NC(=O)C(c1cccs1)N(C(=O)c1ccn[nH]1)c1ccccc1 (stereo unspecified)	bIAP act 2.3
COc1ccc(CNC(=S)Nc2cccc(Cl)c2)cc1	mIAP act 2.7 (no result: bIAP inh, bIAP act)
O=C(Nc1nc(-c2ccc(Cl)cc2)cs1)NC1CCCCC1	mIAP act 3.7
CN(C)S(=O)(=O)c1cccc(-c2nn(-c3ccccc3)cc2/C=C2\SC(=S)NC2=O)c1	bIAP act 2.1 (no result: mIAP act, mIAP block, hIAP act, hIAP inh)
O=C(Nc1ccc(Cl)cc1)Nc1ccc(-c2cnco2)cc1	mIAP act 2 (no result: bIAP inh, bIAP act)
Cc1cccc(NC(=S)NC2CC3CCCC(C2)N3Cc2cccs2)c1C (stereo unspecified)	mIAP act 2.31
CCCCC(CC)CNC(=O)C(Cc1ccccc1)NS(=O)(=O)c1ccc2c(c1)CCC(=O)N2 (stereo unspecified)	mIAP act 2.2
COc1ccc(N2C3=C(CC4=C2CCCC4=O)C(=O)CCC3)cc1	mIAP block 46
C[C@H](CO)N1C[C@H](C)[C@@H](CN(C)C(=O)Nc2ccc(C(F)(F)F)cc2)Oc2ccc(NC(=O)Nc3ccccc3)cc2C1=O	mIAP act 2.4 (no result: bIAP inh, bIAP act)
C[C@@H]1CCCCCCCCC(=O)OCCN(C(=O)OC(C)(C)C)[C@H](C)CCCCCCCCC(=O)OCCN(C(=O)OC(C)(C)C)[C@H](C)CCCCCCCCC(=O)OCCN1C(=O)OC(C)(C)C	none (no result: bIAP inh, bIAP act)
COc1ccc(CCNC(=O)CCn2c(=O)c3cccn3c3cccnc32)cc1OC	none (no result: bIAP inh, bIAP act)
